Experimental data published in ChEMBL document CHEMBL4007450, “Development of 1,2,4-Oxadiazoles as Potent and Selective Inhibitors of the Human Deacetylase Sirtuin 2: Structure-Activity Relationship, X-ray Crystal Structure, and Anticancer Activity” (J Med Chem, 2017).
The source made the active and inactive calls. No cut-off for these calls is given here.

Experiments:
[1] = target: T1, NAD-dependent protein deacetylase sirtuin-2 (Homo sapiens) (UniProt Q8IXJ6); assay: Inhibition of human N-terminal His6-SUMO-tagged SIRT2 catalytic domain (43 to 356 residues) deacetylase activity expressed in Escherichia coli using alpha-tubulin-acetylLys40 peptide as substrate at 100 uM after 45 mins in presence of NAD+ by pNCA/GDH-based microplate spectrophotometric analysis
T1 sequence (whole entry): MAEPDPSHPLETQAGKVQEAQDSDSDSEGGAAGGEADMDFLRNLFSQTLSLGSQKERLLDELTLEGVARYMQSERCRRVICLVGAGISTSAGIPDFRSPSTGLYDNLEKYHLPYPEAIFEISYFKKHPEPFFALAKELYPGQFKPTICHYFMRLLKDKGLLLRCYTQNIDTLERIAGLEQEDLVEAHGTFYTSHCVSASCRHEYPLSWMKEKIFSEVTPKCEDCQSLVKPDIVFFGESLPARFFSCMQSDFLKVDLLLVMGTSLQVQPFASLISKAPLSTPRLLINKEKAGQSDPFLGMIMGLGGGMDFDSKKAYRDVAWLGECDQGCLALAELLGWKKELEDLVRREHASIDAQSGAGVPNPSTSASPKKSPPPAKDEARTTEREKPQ
Outline: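 Continuous coupled assay: Sirt2 product nicotinamide is converted by pNCA/GDH, and NADPH oxidation is read at 340 nm. Compounds were tested at 10 and 100 μM. Background was taken without peptide or NAD+.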

U-937 [2] = assay: Effect on cell cycle arrest in human U937 cells at 25 uM after 48 hrs by propidium iodide staining-based FACS analysis; format: functional
[3] = target: T2, NAD-dependent protein deacetylase sirtuin-2 (Homo sapiens, UniProt Q8IXJ6)
T2 sequence (Q8IXJ6 whole entry): T1 sequence (whole entry)

U-937 [4] = assay: Cell cycle arrest in human U937 cells assessed as accumulation at G2/M phase at 25 uM after 48 hrs by propidium iodide staining-based FACS analysis; format: functional
[5] = target: T3, NAD-dependent protein deacetylase sirtuin-3, mitochondrial (Homo sapiens) (UniProt Q9NTG7); assay: Inhibition of human SIRT3 (114 to 380 residues) activity expressed in Escherichia coli using AceCS2 peptide as substrate up to 100 uM after 45 mins in presence of NAD+ by pNCA/GDH-based microplate spectrophotometric analysis
T3 sequence (whole entry): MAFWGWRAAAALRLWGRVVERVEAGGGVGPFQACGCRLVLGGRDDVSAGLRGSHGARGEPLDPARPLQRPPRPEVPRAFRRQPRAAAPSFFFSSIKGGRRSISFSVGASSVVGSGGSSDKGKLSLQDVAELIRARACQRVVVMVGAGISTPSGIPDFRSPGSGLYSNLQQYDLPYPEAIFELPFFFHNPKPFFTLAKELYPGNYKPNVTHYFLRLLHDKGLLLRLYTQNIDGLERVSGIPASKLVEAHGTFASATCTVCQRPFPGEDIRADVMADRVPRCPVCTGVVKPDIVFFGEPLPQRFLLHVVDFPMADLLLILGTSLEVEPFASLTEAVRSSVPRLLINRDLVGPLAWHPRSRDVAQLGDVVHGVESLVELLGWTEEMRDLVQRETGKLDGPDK
Outline: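 Same pNCA/GDH-coupled 340 nm NADPH read-out as the Sirt2 assay, using 20 mM Na-phosphate pH 7.8 with 3% DMSO at 20 °C for 45 min. Sirt3 (114-380) was used at 5 µM with AceCS2 peptide TRSGacKVMR as substrate. Inhibitors were tested up to 100 µM.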

[6] = target: T4, NAD-dependent protein deacetylase sirtuin-1 (Homo sapiens) (UniProt Q96EB6); assay: Inhibition of human full length SIRT1 activity expressed in Escherichia coli using p53 peptide as substrate up to 100 uM after 45 mins in presence of NAD+ by pNCA/GDH-based microplate spectrophotometric analysis
T4 sequence (whole entry): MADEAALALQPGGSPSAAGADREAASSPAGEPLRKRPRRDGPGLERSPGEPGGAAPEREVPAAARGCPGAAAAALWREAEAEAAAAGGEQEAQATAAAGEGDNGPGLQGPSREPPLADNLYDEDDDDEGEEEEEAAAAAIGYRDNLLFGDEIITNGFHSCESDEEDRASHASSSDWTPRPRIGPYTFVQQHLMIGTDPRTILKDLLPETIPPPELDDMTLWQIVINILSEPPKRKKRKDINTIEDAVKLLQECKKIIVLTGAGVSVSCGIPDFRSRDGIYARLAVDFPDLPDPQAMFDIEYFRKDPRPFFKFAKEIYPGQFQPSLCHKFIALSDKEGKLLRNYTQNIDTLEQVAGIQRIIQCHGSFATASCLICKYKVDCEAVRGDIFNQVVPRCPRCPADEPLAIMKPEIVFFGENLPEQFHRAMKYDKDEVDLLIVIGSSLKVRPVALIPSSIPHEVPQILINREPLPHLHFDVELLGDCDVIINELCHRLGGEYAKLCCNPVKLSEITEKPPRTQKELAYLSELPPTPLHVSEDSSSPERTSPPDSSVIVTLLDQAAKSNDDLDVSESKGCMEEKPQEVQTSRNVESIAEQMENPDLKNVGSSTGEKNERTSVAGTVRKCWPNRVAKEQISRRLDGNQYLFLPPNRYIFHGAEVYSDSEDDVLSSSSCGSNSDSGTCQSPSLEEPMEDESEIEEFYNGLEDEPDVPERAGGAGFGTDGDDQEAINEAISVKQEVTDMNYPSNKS
Outline: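 Full-length Sirt1 at 2 µM with p53 peptide RHKacKLMFK as substrate. Activity was measured in the same coupled pNCA/GDH mix as for Sirt2 (α-ketoglutarate, NADPH, Na-phosphate pH 7.8, 3% DMSO), following NADPH oxidation at 340 nm at 20 °C for 45 min. Compounds were tested up to 100 µM.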

[7] = target: NAD-dependent protein deacylase sirtuin-5, mitochondrial (Homo sapiens) (UniProt Q9NXA8); assay: Inhibition of human SIRT5 (34 to 302 residues) deacetylase activity expressed in Escherichia coli using Prx1 peptide as substrate up to 100 uM after 45 mins in presence of NAD+ by pNCA/GDH-based microplate spectrophotometric analysis
U-937 [8] = assay: Induction of apoptosis in human U937 cells assessed as pre-G1 accumulation at 5 to 50 uM after 48 hrs by propidium iodide staining-based FACS analysis; format: functional, cell-based
Outline: (§1)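 Leukemia cells (U937, NB4, HL-60, K562) were grown in RPMI-1640 with 10% FBS, 2 mM L-glutamine and antibiotics, then treated for 48 h at 5, 10, 25 and 50 μM. 2.5×10^5 cells were stained 30 min in the dark in hypotonic PI buffer (0.1% Triton X-100, 0.1% citrate, 50 µg/mL PI, RNase A). Apoptosis was scored as pre-G1 content by flow cytometry. Duplicates, mean ± SD.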

NB-4 = assay: Induction of apoptosis in human NB4 cells assessed as pre-G1 accumulation at 5 to 50 uM after 48 hrs by propidium iodide staining-based FACS analysis; format: functional, cell-based; outline: as §1
K562 = assay: Induction of apoptosis in human K562 cells assessed as pre-G1 accumulation at 5 to 50 uM after 48 hrs by propidium iodide staining-based FACS analysis; format: functional, cell-based; outline: as §1
HL-60 = assay: Induction of apoptosis in human HL60 cells assessed as pre-G1 accumulation at 5 to 50 uM after 48 hrs by propidium iodide staining-based FACS analysis; format: functional, cell-based; outline: as §1
MDA-MB-231 = assay: Induction of apoptosis in human MDA-MB-231 cells assessed as pre-G1 accumulation at 5 to 50 uM after 48 hrs by propidium iodide staining-based FACS analysis; format: functional, cell-based
Outline: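 MDA-MB-231 breast cancer cells were grown in DMEM with 10% FBS, 2 mM L-glutamine and antibiotics, then exposed for 48 h at 5, 10, 25 or 50 μM. 2.5×10^5 cells were stained in hypotonic buffer with 50 µg/mL PI, 0.1% Triton X-100, 0.1% citrate and RNase A for 30 min in the dark. Pre-G1 fraction was measured by flow cytometry. Biological duplicates, mean ± SD.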

[9] = target: NAD-dependent protein deacylase sirtuin-5, mitochondrial (Homo sapiens) (UniProt Q9NXA8); assay: Inhibition of human SIRT5 (34 to 302 residues) desuccinylase activity expressed in Escherichia coli using peptide as substrate up to 100 uM after 45 mins in presence of NAD+ by pNCA/GDH-based microplate spectrophotometric analysis

Chain of NAD-dependent protein deacylase sirtuin-5, mitochondrial (Homo sapiens) (Q9NXA8 37-310 limits assumed): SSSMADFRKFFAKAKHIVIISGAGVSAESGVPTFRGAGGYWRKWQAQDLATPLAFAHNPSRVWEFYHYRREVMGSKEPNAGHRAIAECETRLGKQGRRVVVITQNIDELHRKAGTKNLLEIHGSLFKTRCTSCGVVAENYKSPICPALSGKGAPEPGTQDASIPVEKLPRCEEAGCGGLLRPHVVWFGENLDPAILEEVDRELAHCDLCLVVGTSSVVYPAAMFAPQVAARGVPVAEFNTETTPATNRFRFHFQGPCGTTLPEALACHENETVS

Compound	inhibition [1]	Activity (U-937 [2])	further results
Clc1ccc(-c2noc(CN3CCCCCC3)n2)cc1	Active	inactive	
BrCCCCc1nc(-c2ccc(Br)cc2)no1		inactive	IC50 [3]: 2.6 µM
OCCCc1nc(-c2ccc(Cl)cc2)no1			IC50 [3]: 41.2 µM
Clc1ccc(-c2noc(CBr)n2)cc1			Activity (U-937 [4]): Active
Clc1ccc(-c2noc(CN3CCCCC3)n2)cc1	Active	inactive	
c1ccc(-c2noc(CN3CCCCC3)n2)cc1		inactive	
COC(=O)c1nc(-c2ccc(Br)cc2)no1		inactive	
Clc1ccc(-c2noc(CN3CCOCC3)n2)cc1	Active	inactive	
Clc1ccc(-c2noc(CCCBr)n2)cc1	Active	inactive	inhibition [5]: inactive; inhibition [6]: inactive; inhibition [7]: inactive; Activity (U-937 [8]): inactive; Activity (NB-4): inactive; Activity (K562): inactive; Activity (HL-60): inactive; Activity (MDA-MB-231): inactive; IC50 [3]: 2.5 µM; inhibition [9]: inactive
Clc1ccccc1-c1noc(CCCBr)n1			Activity (U-937 [4]): Active
Cc1ccc(-c2noc(CCCBr)n2)cc1	Active	inactive	
BrCCCc1nc(-c2cccc(Br)c2)no1		inactive	
FC(F)(F)c1nc(-c2ccc(Br)cc2)no1		inactive	
BrCCCc1nc(-c2ccccc2Br)no1			Activity (U-937 [4]): Active
CC(=O)OCCCc1nc(-c2ccc(Cl)cc2)no1			IC50 [3]: 21.2 µM
CCN(CC)Cc1nc(-c2ccc([N+](=O)[O-])cc2)no1	inactive	inactive	
Clc1ccccc1-c1noc(CN2CCCCC2)n1		inactive	
Clc1ccc(-c2noc(CN3CCN(c4ccccc4)CC3)n2)cc1	Active	inactive	
BrCCCc1nc(-c2ccccc2)no1		inactive	

Compound	inhibition [1]	Activity (U-937 [2])	further results
O=[N+]([O-])c1ccc(-c2noc(CCCBr)n2)cc1	Active	inactive	IC50 [3]: 6.6 µM
NC(=O)c1nc(-c2ccc(Br)cc2)no1		inactive	
O=[N+]([O-])c1ccc(-c2noc(CN3CCCC3)n2)cc1	inactive	inactive	
Clc1cccc(-c2noc(CCCBr)n2)c1		inactive	
ClCCCc1nc(-c2ccc(Br)cc2)no1		inactive	inhibition [5]: inactive; inhibition [6]: inactive; inhibition [7]: inactive; IC50 [3]: 3.6 µM; inhibition [9]: inactive
Clc1ccc(-c2noc(CN3CCCC3)n2)cc1	Active	inactive	
Clc1ccc(-c2noc(CCCN3CCCCC3)n2)cc1	inactive	inactive	
OCC1CCN(Cc2nc(-c3ccc(Cl)cc3)no2)CC1	Active	inactive	
CN(C)Cc1nc(-c2ccc([N+](=O)[O-])cc2)no1	inactive	inactive	
CN1CCN(Cc2nc(-c3ccc(Cl)cc3)no2)CC1	Active	inactive	
OCCN1CCN(CCCc2nc(-c3ccccc3)no2)CC1	inactive	inactive	
Cc1nc(-c2ccc(Cl)cc2)no1		inactive	
Clc1ccc(-c2noc(CNC3CCCCC3)n2)cc1	Active	inactive	
c1cncc(-c2noc(CN3CCCCC3)n2)c1		inactive	
CN(C)Cc1nc(-c2ccc(Cl)cc2)no1		inactive	
FC(F)(F)c1ccc(-c2noc(CCCBr)n2)cc1		inactive	IC50 [3]: 3.9 µM
Clc1cccc(-c2noc(CN3CCCCC3)n2)c1		inactive	
Clc1ccc(-c2noc(CN3CCSCC3)n2)cc1	Active	inactive	
